# Results as given in ChEMBL document CHEMBL1128466, “Synthesis and antimalarial activities of several fluorinated artemisinin derivatives” (1995).
# Tests used:
# Format in all cases: functional
# Plasmodium falciparum [1] = test: Relative activity against Plasmodium falciparum D6 compared to arteether as IC50 ratio
# Plasmodium falciparum [2] = test: Relative activity against Plasmodium falciparum D6 compared to artemisinin as IC50 ratio
# Plasmodium falciparum [3] = test: Relative activity against Plasmodium falciparum W-2 compared to of IC50 value of artemisinin as IC50 ratio
# Plasmodium falciparum [4] = test: Relative activity against Plasmodium falciparum W2 compared to arteether as IC50 ratio
# Plasmodium falciparum [5] = test: Relative activity against Plasmodium falciparum FCR3 compared to artemisinin as IC50 ratio
# Procedure, shortened: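 In vitro screen of P. falciparum strain FCR3 cultures by a modified Desjardins method. The value is the ratio of artemisinin activity to that of each fluorinated derivative.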
smiles,measurement,setting,value
CCO[C@H]1O[C@@H]2O[C@@]3(C)CC[C@H]4[C@H](C(F)F)CC[C@@H]([C@H]1C)[C@@]24OO3,Ratio,Plasmodium falciparum [1],0.3
same,Ratio,Plasmodium falciparum [2],1
same,Ratio,Plasmodium falciparum [3],2
same,Ratio,Plasmodium falciparum [4],1.5
C[C@@H]1CC[C@H]2[C@@](C)(O)[C@@H](OCc3cccc(F)c3)O[C@@H]3O[C@@]4(C)CC[C@@H]1[C@]32OO4,Ratio,Plasmodium falciparum [5],0.11
CCO[C@H]1O[C@@H]2O[C@@]3(C)CC[C@H]4[C@H](C)CC[C@@H]([C@]1(C)O)[C@@]24OO3,Ratio,Plasmodium falciparum [2],0.45
same,Ratio,Plasmodium falciparum [3],0.3
C[C@@H]1CC[C@H]2[C@@](C)(O)[C@@H](OCC(F)(F)F)O[C@@H]3O[C@@]4(C)CC[C@@H]1[C@]32OO4,Ratio,Plasmodium falciparum [2],0.15
same,Ratio,Plasmodium falciparum [3],0.14
CCO[C@H]1O[C@@H]2O[C@@]3(C)CC[C@H]4[C@H](C)CC[C@@H]([C@@]1(C)O)[C@@]24OO3,Ratio,Plasmodium falciparum [2],0.08
same,Ratio,Plasmodium falciparum [3],0.06
CCO[C@H]1O[C@@H]2O[C@@]3(C)CC[C@H]4[C@H](C=O)CC[C@@H]([C@H]1C)[C@@]24OO3,Ratio,Plasmodium falciparum [1],0.1
same,Ratio,Plasmodium falciparum [2],1.2
same,Ratio,Plasmodium falciparum [3],1.4
same,Ratio,Plasmodium falciparum [4],0.8
C[C@@H]1CC[C@H]2[C@@](C)(O)[C@@H](OCc3c(F)c(F)c(F)c(F)c3F)O[C@@H]3O[C@@]4(C)CC[C@@H]1[C@]32OO4,Ratio,Plasmodium falciparum [5],0.1
CCO[C@H]1O[C@@H]2O[C@@]3(C)CC[C@H]4[C@H](C)C(=O)C[C@@H]([C@H]1C)[C@@]24OO3,Ratio,Plasmodium falciparum [1],0.05
same,Ratio,Plasmodium falciparum [2],0.5
same,Ratio,Plasmodium falciparum [3],1.2
same,Ratio,Plasmodium falciparum [4],0.6
C[C@@H]1CC[C@H]2[C@@](C)(O)[C@@H](OCc3ccccc3F)O[C@@H]3O[C@@]4(C)CC[C@@H]1[C@]32OO4,Ratio,Plasmodium falciparum [5],0.11
C[C@H]1[C@@H](OCc2ccc(F)cc2)O[C@@H]2O[C@@]3(C)CC[C@H]4[C@H](C)CC[C@@H]1[C@@]24OO3,Ratio,Plasmodium falciparum [5],0.04
C[C@H]1[C@@H](CC(F)F)O[C@@H]2O[C@@]3(C)CC[C@H]4[C@H](C)CC[C@@H]1[C@@]24OO3,Ratio,Plasmodium falciparum [1],1.3
same,Ratio,Plasmodium falciparum [2],3.8
same,Ratio,Plasmodium falciparum [3],1.1
same,Ratio,Plasmodium falciparum [4],0.73
C[C@@H]1CC[C@H]2[C@@](C)(O)[C@@H](OCc3ccc(F)cc3)O[C@@H]3O[C@@]4(C)CC[C@@H]1[C@]32OO4,Ratio,Plasmodium falciparum [5],0.1
C[C@@H]1CC[C@H]2[C@](C)(O)[C@@H](OCC(F)(F)F)O[C@@H]3O[C@@]4(C)CC[C@@H]1[C@]32OO4,Ratio,Plasmodium falciparum [2],1.8
same,Ratio,Plasmodium falciparum [3],1.5
CCO[C@H]1O[C@@H]2O[C@@]3(C)CC[C@H]4C(C)=C(F)C[C@@H]([C@H]1C)[C@@]24OO3,Ratio,Plasmodium falciparum [1],0.2
same,Ratio,Plasmodium falciparum [2],0.6
same,Ratio,Plasmodium falciparum [3],0.5
same,Ratio,Plasmodium falciparum [4],0.3
C[C@H]1[C@@H](CC(C)(F)F)O[C@@H]2O[C@@]3(C)CC[C@H]4[C@H](C)CC[C@@H]1[C@@]24OO3,Ratio,Plasmodium falciparum [1],0.4
same,Ratio,Plasmodium falciparum [2],1.2
same,Ratio,Plasmodium falciparum [3],0.5
same,Ratio,Plasmodium falciparum [4],0.3
"CCO[C@H]1O[C@@H]2O[C@@]3(C)CC[C@H]4[C@H](C)C(F)(F)C[C@@H]([C@H]1C)C24OO3 (single isomer, unassigned)",Ratio,Plasmodium falciparum [1],0.5
same,Ratio,Plasmodium falciparum [2],1.4
same,Ratio,Plasmodium falciparum [3],1.2
same,Ratio,Plasmodium falciparum [4],0.8
